The source of these data is ChEMBL document CHEMBL1124643 (J Med Chem, 1989).

The target in test [1] is T1, Phosphodiesterase 1 (Bos taurus, UniProt Q01061+P14100). Nature of the test: Inhibitory activity against phosphodiesterase was determined in vitro using bovine aorta, at 1 uM cGMP in the presence of calcium (10 uM) and calmodulin (15 nM). Format: protein assay. A digest of the protocol: (§1)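 Calmodulin-dependent PDE peak taken from DEAE-trisacryl gradient fractions of a 105000g vascular smooth muscle supernatant. Assayed with 1 μM cGMP substrate, CaCl2 and excess bovine brain calmodulin, keeping hydrolysis ≤15%. Drugs in DMSO or DMF, final solvent ≤1%. IC50 from linear regression of % activity vs log concentration, using at least six points. Mean ± SEM of three separate enzyme preparations.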

The target in test [2] is cAMP phosphodiesterase (Bos taurus). As to the kind of experiment: Inhibitory activity against phosphodiesterase was determined in vitro using bovine aorta, at 1 uM cAMP for cAMP-PDE.
Test [3] concerns the target T2, cGMP-specific 3',5'-cyclic phosphodiesterase (Bos taurus, UniProt Q28156). Nature of the test: Inhibitory activity against phosphodiesterase was determined in vitro using bovine aorta, at 1 uM cGMP for cGMP-PDE.
The target in test [4] is T2, cGMP-specific 3',5'-cyclic phosphodiesterase. As to the kind of experiment: Inhibition of cGMP-PDE phosphodiesterase from bovine aorta using 1 uM cGMP (insignificant).
Test [5] can be described thus: Inhibition of phosphodiesterase from bovine aorta with 1 uM cGMP calcium (10 uM) and calmodulin (15 nM). Set-up: species or system Bos taurus. The essentials: as §1
In test [6] the target is T2, cGMP-specific 3',5'-cyclic phosphodiesterase. As to the kind of experiment: Inhibition of cGMP-PDE phosphodiesterase from bovine aorta using 1 uM cGMP. The essentials:
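Enzyme from the 105000g supernatant, separated on DEAE-trisacryl with a 0–0.4 NaCl gradient; the cGMP-PDE peak was dialysed and stored at −80 °C. Assayed without calcium, with EGTA, at 1 μM cGMP, keeping hydrolysis ≤15%. Drugs were in DMSO or DMF, ≤1% final.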

Test [7] has as its target cAMP phosphodiesterase (Bos taurus). As to the kind of experiment: Inhibitory activity against phosphodiesterase was determined in vitro using bovine aorta, at 1 uM cAMP for cAMP-PDE. This is another data set of the same source.
Test [8] addresses T1, Phosphodiesterase 1. Nature of the test: Inhibition of phosphodiesterase from bovine aorta with 1 uM cGMP calcium (10 uM) and calmodulin (15 nM) (insignificant). Format: protein assay. The essentials:
as §1

For test [9], the target named is T1, Phosphodiesterase 1. Nature of the test: Inhibitory activity against […] phosphodiesterase was determined in vitro using bovine aorta, at 1 uM cGMP in the presence of calcium (10 uM) and calmodulin (15 nM); Compound is insignificant. Format: protein assay.
Test [10] deals with T2, cGMP-specific 3',5'-cyclic phosphodiesterase. Nature of the test: Inhibitory activity against phosphodiesterase was determined in vitro using bovine aorta, at 1 uM cGMP for cGMP-PDE;Compound is insignificant.
In test [11] the target is cAMP phosphodiesterase (Bos taurus). Nature of the test: Inhibition of cAMP-PDE phosphodiesterase from bovine aorta using 1 uM cAMP (insignificant).

pIC50: −log10 of the molar value. Bounds are passed on as bounds.

Turning to `COc1ccc(C2CNC(=O)C2)cc1O` (centres undefined), the IC50 (on Phosphodiesterase 1 [1]; in test [2]) was more than 0.001 M each time. Further, in [3], the negative-log IC50 (pIC50) is less than 3.00.
For the molecule `CCCCOc1ccc(C2CNC(=O)C2)cc1OC` (centres undefined), the IC50 (on Phosphodiesterase 1 [1]; in [2]) was more than 0.001 M in each case. Also, the pIC50 in test [3] was less than 3.00.
As for `COc1ccc(C2CNC(=O)C2)cc1OCCCC(=O)N(C)C1CCCCC1` (centres undefined), the IC50 on Phosphodiesterase 1 [1] is more than 0.001 M; in [2], 34 µM. Further, the negative logarithm of the IC50 (pIC50) in test [3] was less than 3.00.
For `COc1ccc(C2CC(=O)N(c3ccccc3)C2)cc1OC` (centres undefined), the pIC50 in test [4] is less than 3.00; in test [5], 3.64.
`COc1ccc(C2CNC(=O)C2C)cc1OC` (centres undefined): the IC50 at Phosphodiesterase 1 [1] was more than 0.001 M; in [2], 22 µM. In test [3], the pIC50 was less than 3.00.
As for `O=C1CC(c2ccccc2)CN1` (centres undefined), the IC50 at Phosphodiesterase 1 [1] is more than 0.001 M. The molecule further showed a negative logarithm of the IC50 (pIC50) in test [6] of less than 3.00.
On to `COc1ccc(C2CC(=O)N(C(=O)c3ccccc3)C2)cc1OC` (centres undefined), for which the IC50 in test [7] is 58 µM; on Phosphodiesterase 1 [8] it was more than 0.001 M. In test [4], this molecule gave a pIC50 of less than 3.00.
As to `CCOC(=O)CCCOc1cc(C2CNC(=O)C2)ccc1OC` (centres undefined), the IC50 on Phosphodiesterase 1 [1] was more than 0.001 M; in test [2], 30 µM. Also, the pIC50 in test [3] is less than 3.00.
For the molecule `COc1ccc(C2CC(=O)N(Cc3ccccc3)C2)cc1OC` (centres undefined), at Phosphodiesterase 1 [9], the IC50 is recorded as more than 0.001 M. Further, the negative-log IC50 (pIC50) in [10] is less than 3.00.
As to `COc1ccc(C2CNC(=O)C2)cc1OCc1ccccc1` (centres undefined), the IC50 at Phosphodiesterase 1 [1] was more than 0.001 M; in [2] it was 96 µM. Moreover, the pIC50 in test [3] is 3.76.
On to `C#CCOc1cc(C2CNC(=O)C2)ccc1OC` (centres undefined), for which the IC50 on Phosphodiesterase 1 [1] is more than 0.001 M. This molecule gave a negative-log IC50 (pIC50) in test [3] of less than 3.00.
Turning to `CCC(C)COc1cc(C2CNC(=O)C2)ccc1OC` (centres undefined), the IC50 on Phosphodiesterase 1 [1] is on record as more than 0.001 M. Moreover, in [3], the pIC50 was 3.70.
With `CCCCOc1cccc(C2CNC(=O)C2)c1` (centres undefined), the IC50 (on Phosphodiesterase 1 [1]; in test [2]) was more than 0.001 M throughout. Further, the pIC50 in test [6] is less than 3.00.
Consider `CCCCOc1ccc(C2CNC(=O)C2)cc1` (centres undefined), for which the IC50 (on Phosphodiesterase 1 [9]; in [11]) was more than 0.001 M in each case. In [10], the pIC50 was less than 3.00.
In the case of `COc1ccc(C2CC(=O)N(C(C)=O)C2)cc1OC` (centres undefined), the IC50 in test [7] is 25 µM; at Phosphodiesterase 1 [9] it was more than 0.001 M. The negative-log IC50 (pIC50) in test [6] is less than 3.00.
On to `COc1cc2c(cc1OC)[C@@H]1CNC(=O)[C@@H]1CC2`, for which the values for the IC50 (in [7]; on Phosphodiesterase 1 [9]) were 220 µM and more than 0.001 M, respectively. Moreover, in [10], the pIC50 is less than 3.00.
As to `CCCCOc1cc(C2CNC(=O)C2)ccc1OC` (centres undefined), the 50% inhibitory concentration (IC50) was more than 0.001 M on Phosphodiesterase 1 [1] and 13 µM in test [2]. In addition, the pIC50 in [3] is less than 3.00.
`COc1cc2c(cc1OC)[C@@H]1CNC(=O)[C@H]1CC2`: the 50% inhibitory concentration (IC50) is 138 µM in test [7] and more than 0.001 M on Phosphodiesterase 1 [8]. This molecule gave a pIC50 in test [4] of less than 3.00.
For `COc1ccc(C2CNC(=O)C2C(=O)O)cc1OC` (centres undefined), the IC50 on Phosphodiesterase 1 [9] is more than 0.001 M. In test [10], this molecule showed a pIC50 of less than 3.00.
On the same counts, the results for `COc1ccc(C2CC(=O)N(C)C2)cc1OC` (centres undefined) are more than 0.001 M and less than 3.00.
`CCCCOc1cc(C2CN=C(S)C2)ccc1OC` (centres undefined): the results for the IC50 (in [7]; at Phosphodiesterase 1 [9]) were 500 µM and more than 0.001 M, respectively. This molecule also showed a pIC50 in test [6] of 3.71.
As for `COc1ccc(C2CNC(=O)C2)cc1OCCCC(=O)O` (centres undefined), the values for the IC50 (on Phosphodiesterase 1 [1]; in test [2]) were more than 0.001 M and 400 µM, respectively. The same molecule showed a pIC50 in test [3] of less than 3.00.
In the case of `CCOC(=O)C1C(=O)NCC1c1ccc(OC)c(OC)c1` (centres undefined), the results for the IC50 (in [7]; on Phosphodiesterase 1 [9]) were 21 µM and more than 0.001 M, respectively. The molecule also had a pIC50 in test [10] of less than 3.00.
On to `COc1ccc(C2CCNC2)cc1OC.O=C(O)C(=O)O` (centres undefined), for which the IC50 (at Phosphodiesterase 1 [9]; in test [11]) was more than 0.001 M throughout. The molecule further showed a pIC50 in test [10] of less than 3.00.
Turning to `COc1cc2c(cc1OC)[C@H]1CC(=O)NC1C2` (some centres undefined), the values for the IC50 (in [7]; on Phosphodiesterase 1 [9]) were 800 µM and more than 0.001 M, respectively. For the same molecule, in test [10], the pIC50 is less than 3.00.
With `CCCCNC(=O)CCCOc1cc(C2CNC(=O)C2)ccc1OC` (centres undefined), the IC50 at Phosphodiesterase 1 [1] is more than 0.001 M; in test [2], 16 µM. The molecule also had a pIC50 in test [3] of less than 3.00.
On the same counts, the results for `COc1ccc(C2CNC(=O)C2)cc1OCC(C)C` (centres undefined) are more than 0.001 M, 18 µM and less than 3.00.
For the molecule `C=C(C)COc1cc(C2CNC(=O)C2)ccc1OC` (centres undefined), the IC50 at Phosphodiesterase 1 [1] is more than 0.001 M; in [2], 24 µM. The pIC50 in test [3] was less than 3.00.
As for `COc1ccc(C2CNC(=O)C2)cc1OC` (centres undefined), the IC50 at Phosphodiesterase 1 [1] is reported as more than 0.001 M. This molecule gave a pIC50 in test [3] of less than 3.00.
With `CCCCOc1cc(CC2CNC(=O)N2)ccc1OC` (centres undefined) [RO-201724], at Phosphodiesterase 1 [1], the IC50 amounted to 940 µM. In test [3], this molecule gave a pIC50 of 3.42.
For the molecule `COc1ccc(C2CNC(=O)C2)cc1OC1CCCC1` (centres undefined) [ROLIPRAM], the IC50 at Phosphodiesterase 1 [1] turned out to be 2700 µM.
Take `COc1cc2c(cc1OC)-c1c/c(=N\c3c(C)cc(C)cc3C)n(C)c(=O)n1CC2` [TREQUINSIN]: the values for the pIC50 in test [5] and in [6] were 4.89 and 5.30, respectively.
